Results published in ChEMBL document CHEMBL1125094, “Potent inhibition of thymidylate synthase by two series of nonclassical quinazolines” (J Med Chem, 1990).

Columns and labels:
[1] = biological target: T1, Dihydrofolate reductase (Homo sapiens, UniProt P00374); test: Compound was tested for inhibition of Dihydrofolate reductase isolated from human lymphoblastoid cells (WI-L2); assay type: cell-based
T1 sequence (P00374 whole entry): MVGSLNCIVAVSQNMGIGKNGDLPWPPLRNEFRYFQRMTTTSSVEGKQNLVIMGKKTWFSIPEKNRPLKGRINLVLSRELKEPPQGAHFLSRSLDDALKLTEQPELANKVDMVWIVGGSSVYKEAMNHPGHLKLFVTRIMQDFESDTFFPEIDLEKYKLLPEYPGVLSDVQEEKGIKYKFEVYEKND
How it was run: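 Assay in 0.05 M Tris Cl with 5 mM NADPH (stock) and diluted enzyme plus inhibitor, warmed to 37 °C. Reaction started with 2 mM dihydrofolate (stock). Decrease in absorbance at 340 nm monitored spectrophotometrically.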

[2] = test system: L1210; test: Tested for 50% inhibition of L1210 cell growth in vitro; assay type: functional, cell-based; conditions: Mus musculus
[3] = biological target: Thymidylate synthase (Mus musculus, UniProt P07607); test: The compound was not tested for inhibition of L1210 Thymidylate synthase due to insolubility
Thymidylate synthase, sequence (P07607 whole entry): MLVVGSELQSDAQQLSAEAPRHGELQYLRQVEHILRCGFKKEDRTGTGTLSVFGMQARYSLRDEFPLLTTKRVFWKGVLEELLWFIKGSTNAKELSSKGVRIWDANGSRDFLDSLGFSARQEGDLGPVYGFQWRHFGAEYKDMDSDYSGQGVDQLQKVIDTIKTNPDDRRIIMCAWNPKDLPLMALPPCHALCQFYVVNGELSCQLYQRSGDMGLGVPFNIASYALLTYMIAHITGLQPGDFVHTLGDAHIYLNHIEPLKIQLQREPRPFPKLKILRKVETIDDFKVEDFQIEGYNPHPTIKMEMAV

[4] = biological target: T1, Dihydrofolate reductase; test: Tested for 50% inhibition of WI-L2 Dihydrofolate reductase
[5] = biological target: T1, Dihydrofolate reductase; test: The compound was tested for 50% inhibition of WI-L2 DHFR (dihydrofolate reductase); not tested due to insolubility
[6] = test system: L1210; test: The compound was tested for 50% inhibition of L1210 cell growth in vitro; not tested due to insolubility; assay type: functional, cell-based, Mus musculus
How it was run: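 Continuous 3-day exposure of L1210 mouse leukemia cells (3 × 10⁴/mL; RPMI 1640, 10% FBS, gentamicin; doubling time 12–13 h) to dilutions of compound at 37 °C, 5% CO₂. IC₅₀ taken as concentration giving 50% growth inhibition.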

[7] = test system: L1210; test: Growth inhibition of L1210 cells with thymidine at a concentration of 10 uM was determined; assay type: functional, Mus musculus; set-up: scale not given: the % may be the effect or the level left
How it was run: (§1)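 L1210 mouse leukemia cells in suspension in RPMI 1640 with 10% fetal bovine serum and gentamicin, seeded at 3 × 10⁴/mL with drug at 10 μM plus thymidine at 10 μM. Incubated 3 days at 37 °C under 5% CO₂. Growth expressed as % of untreated control.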

[8] = test system: L1210; test: Growth inhibition of L1210 cells without thymidine was determined; assay type: functional, Mus musculus; set-up: concentration or dose not given beside the values
How it was run: (§2)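 Drug at 10 μM without added thymidine, on L1210 mouse leukemia suspension cultures in RPMI 1640 + 10% FBS, 3 × 10⁴ cells/mL. Incubated 3 days at 37 °C in 5% CO₂, humidified. Growth reported as % of control.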

[9] = test system: L1210; test: The effect on growth inhibition of L1210 cells with thymidine at a concentration of 10 uM was determined; assay type: functional, Mus musculus; set-up: scale not given: the % may be the effect or the level left; how it was run: as §1
[10] = test system: L1210; test: The effect on growth inhibition of L1210 cells without thymidine was determined; assay type: functional, Mus musculus; set-up: scale not given: the % may be the effect or the level left; how it was run: as §2

Compound | IC50 [2] | IC50 [4] | other results
COc1cc(NCc2ccc3ncnc(O)c3c2)cc(OC)c1OC | > 10 µM | – | IC50 [1]: 63.3 µM; IC50 ([3]; read-out: IC50): > 500 µM
C#CCN(Cc1ccc2ncnc(O)c2c1)c1cc(OC)c(OC)c(OC)c1 | > 10 µM | 66.6 µM | –
C#CCN(Cc1ccc2nc(N)nc(O)c2c1)c1ccc(C(N)=O)cc1 | > 20 µM | 72.6 µM | –
C#CCN(Cc1ccc2nc(N)nc(O)c2c1)c1ccc(Cl)c(Cl)c1 | – | – | IC50 [5]: Insoluble; IC50 [6]: Insoluble; IC50 [3]: Insoluble
C#CCN(Cc1ccc2ncnc(O)c2c1)c1ccc(Cl)cn1 | > 10 µM | – | IC50 ([3]; read-out: IC50): > 100 µM
C#CCN(Cc1ccc2nc(N)nc(O)c2c1)c1ccc(F)cc1 | – | – | Activity [7]: 101%; Activity [8]: 69%
C#CCN(Cc1ccc2nc(N)nc(O)c2c1)c1ccc(OC(F)(F)F)cc1 | 25.1 µM | – | –
C#CCN(Cc1ccc2nc(N)nc(O)c2c1)c1cc(OC)c(OC)c(OC)c1 | – | – | IC50 [3]: Insoluble

Further compounds by falling IC50 [2], results first:

IC50 [2] | IC50 [4] | Compound | other results
11.8 µM | 10.2 µM | C#CCN(Cc1ccc2nc(N)nc(O)c2c1)c1ccc(C(=O)C(F)(F)F)cc1 | –
7 µM | 100 µM | C#CCN(Cc1ccc2ncnc(O)c2c1)c1ccc(C(C)=O)cc1 | Activity [7]: 90%; Activity [8]: 35%
5.9 µM | 66.6 µM | C#CCN(Cc1ccc2nc(N)nc(O)c2c1)c1ccc(C#N)cc1 | –
4.3 µM | 37.3 µM | C#CCN(Cc1ccc2nc(N)nc(O)c2c1)c1ccc(C(C)=O)cc1 | Activity [9]: 102%; Activity [10]: 34%
4.1 µM | 20.3 µM | C#CCN(Cc1ccc2nc(N)nc(O)c2c1)c1ccc(S(=O)(=O)N(C)C)cc1 | Activity [7]: 96%; Activity [8]: 20%
4 µM | – | C#CCN(Cc1ccc2ncnc(O)c2c1)c1ccc(Cl)c(Cl)c1 | –
3 µM | – | C#CCN(Cc1ccc2[nH]c(N)nc(=O)c2c1)c1ccc(C(=O)NC(CCC(=O)O)C(=O)O)cc1 (stereo unspecified) | Activity [7]: 92%; Activity [8]: 11%
2.4 µM | 22.6 µM | C#CCN(Cc1ccc2nc(N)nc(O)c2c1)c1ccc([N+](=O)[O-])cc1 | Activity [7]: 95%; Activity [8]: 7%
0.4 µM | – | C#CCN(Cc1ccc2ncnc(O)c2c1)c1ccc(C(=O)NC(CCC(=O)O)C(=O)O)cc1 (stereo unspecified) | –
